Here are results for two compounds from ChEMBL document CHEMBL4190282, “The Conjugated Double Bond of Coniferyl Aldehyde Is Essential for Heat Shock Factor 1 Mediated Cytotoprotection” (J Nat Prod, 2017).

SMILES strings stand for the structures. The source made the active and inactive calls. The rule behind the calls is not given here.

Data set [1] deals with L132. The data set is described as follows: Cytoprotective activity against cisplatin-induced caspase3 cleavage in human L-132 cells at 3 uM pretreated for 1 hr followed by cisplatin addition measured after 24 hrs by immunoblotting analysis. In kind it is functional, cell-based. The method, boiled down:
(§1)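 Human embryonic lung L132 cells in RPMI with 10% FBS. 1 h pretreatment at 3 μM, then 0.5 μM paclitaxel or 20 μM cisplatin for 24 h, or 10 Gy 137Cs γ-rays (3.81 Gy/min) for 48 h. Cleaved PARP and caspase-3 immunoblotted (ECL); bands normalized to loading control, fold-change vs negative control, ≥3 independent experiments.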

Data set [2] has as its system Mus musculus. The data set is described as follows: Toxicity in ICR mouse at 10 mg/kg, ip measured within 30 days. The conditions noted are these: in vivo, 720 h. In kind it is organism-based. In short, it runs like this:
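Normal ICR mice given 10 mg/kg ip (DMSO stock diluted in modified PBS); observed for signs of toxicity over 30 days.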

The test system of data set [3] is MEF. Nature of the data set: Cytoprotective activity against IR-induced PARP cleavage in HSF1 deficient MEF at 3 uM pretreated for 1 hr followed by 10 Gy irradiation measured after 48 hrs by immunoblotting analysis. In kind it is functional, cell-based. As to conditions: Mus musculus. In short, it runs like this:
(§2)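 HSF1+/+ or HSF1−/− MEFs in DMEM with heat-inactivated 10% FBS, nonessential amino acids, glutamine, HEPES, 37 °C, 5% CO2. 1 h pretreatment at 3 μM, then 0.5 μM paclitaxel or 20 μM cisplatin for 24 h, or 10 Gy 137Cs γ-rays (3.81 Gy/min) for 48 h. Cleaved PARP and caspase-3 immunoblotted; bands normalized to loading control, fold-change vs negative control, ≥3 independent experiments.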
A general note: In western blotting, separated proteins are transferred to a membrane and probed.

Data set [4] deals with T1, Heat shock factor protein 1 (Mus musculus) (UniProt P38532).
T1 sequence (whole entry): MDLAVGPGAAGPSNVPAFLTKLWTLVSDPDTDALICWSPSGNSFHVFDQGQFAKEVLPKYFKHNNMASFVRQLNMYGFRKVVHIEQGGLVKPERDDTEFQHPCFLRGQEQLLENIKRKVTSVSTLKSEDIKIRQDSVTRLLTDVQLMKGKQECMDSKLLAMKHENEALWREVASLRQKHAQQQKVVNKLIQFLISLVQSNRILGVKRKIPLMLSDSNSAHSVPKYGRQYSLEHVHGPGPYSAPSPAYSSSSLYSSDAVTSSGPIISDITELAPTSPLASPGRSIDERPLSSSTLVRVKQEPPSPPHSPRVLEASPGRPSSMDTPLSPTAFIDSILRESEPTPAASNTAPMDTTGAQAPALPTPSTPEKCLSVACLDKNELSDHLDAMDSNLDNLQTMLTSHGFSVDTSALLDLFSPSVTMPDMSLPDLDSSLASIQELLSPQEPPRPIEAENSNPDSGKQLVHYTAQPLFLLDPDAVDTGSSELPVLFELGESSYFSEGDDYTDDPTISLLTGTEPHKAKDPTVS
The data set is described as follows: Activation of HSF1 in MEF assessed as protection against paclitaxel-induced PARP cleavage at 3 uM pretreated for 1 hr followed by paclitaxel addition measured after 24 hrs by immunoblotting analysis. The class given is cell-based. The method, boiled down:
as §2

In data set [5] the target is T1, Heat shock factor protein 1 (Mus musculus). The data set is described as follows: Activation of HSF1 in MEF assessed as protection against cisplatin-induced PARP cleavage at 3 uM pretreated for 1 hr followed by cisplatin addition measured after 24 hrs by immunoblotting analysis. The class given is cell-based. In short, it runs like this: as §2
Data set [6] has as its system L132. Nature of the data set: Cytoprotective activity against paclitaxel-induced cell death in human L-132 cells at 3 uM pretreated for 1 hr followed by paclitaxel addition measured after 24 hrs by FACS analysis. The class given is functional, cell-based. The method, boiled down:
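L132 cells in RPMI with 10% FBS. 1 h pretreatment at 3 μM, then 0.5 μM paclitaxel or 20 μM cisplatin for 24 h, or 10 Gy γ-rays for 48 h. Cells trypsinized, washed, stained with propidium iodide and analysed by flow cytometry. Means ± SD of ≥3 independent experiments, fold-change vs negative control.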
In general terms: A flow cytometer gives signals particle by particle.

Data set [7] has as its target T2, Heat shock factor protein 1 (Homo sapiens) (UniProt Q00613).
T2 sequence (whole entry): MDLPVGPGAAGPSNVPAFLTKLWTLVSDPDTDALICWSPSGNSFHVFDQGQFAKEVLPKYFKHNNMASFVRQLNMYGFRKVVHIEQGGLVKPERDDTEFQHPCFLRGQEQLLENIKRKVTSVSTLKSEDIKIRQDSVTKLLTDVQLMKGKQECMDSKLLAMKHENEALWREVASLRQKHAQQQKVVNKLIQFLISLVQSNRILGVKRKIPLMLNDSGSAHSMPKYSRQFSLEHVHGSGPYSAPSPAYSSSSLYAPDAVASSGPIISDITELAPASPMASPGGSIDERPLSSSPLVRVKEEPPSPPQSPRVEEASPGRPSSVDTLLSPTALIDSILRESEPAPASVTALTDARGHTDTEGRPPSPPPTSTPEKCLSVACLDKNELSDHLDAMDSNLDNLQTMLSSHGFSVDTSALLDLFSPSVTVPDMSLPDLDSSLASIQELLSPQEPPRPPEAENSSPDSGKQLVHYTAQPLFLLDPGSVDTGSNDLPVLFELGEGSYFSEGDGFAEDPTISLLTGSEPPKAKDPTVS
The data set is described as follows: Activation of HSF1 in human NCI-H460 cells assessed as upregulation of HSP25 protein levels at 10 to 30 uM after 12 hrs by Western blot analysis. The class given is cell-based. The method, boiled down: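 NCI-H460 cells treated 12 h at 10 or 30 μM; HSF1, HSP27 and HSP70 detected by Western blot.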

The target of data set [8] is T2, Heat shock factor protein 1 (Homo sapiens). The data set is described as follows: Activation of HSF1 in human NCI-H460 cells expressing pGL4-hsp25 construct assessed as upregulation of hsp25 promoter activity at 10 to 30 uM after 12 hrs by luciferase reporter gene assay. The class given is cell-based. In short, it runs like this:
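NCI-H460 cells stably carrying hsp25 or hsp70 promoter–luciferase reporters, seeded, treated after 24 h at 10 or 30 μM and harvested 12 h later. Lysate luciferase normalized to β-galactosidase; mean of three independent experiments, fold-change vs negative control.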
On the technique in general: In a reporter assay the amount or activity of a reporter protein is the signal.

The subject of data set [9] is MEF. The data set is described as follows: Cytoprotective activity against paclitaxel-induced caspase3 cleavage in HSF1 deficient MEF at 3 uM pretreated for 1 hr followed by paclitaxel addition measured after 24 hrs by immunoblotting analysis. In kind it is functional, cell-based. As to conditions: Mus musculus. The method, boiled down: as §2
The subject of data set [10] is L132. The data set is described as follows: Cytoprotective activity against IR-induced PARP cleavage in human L-132 cells at 3 uM pretreated for 1 hr followed by 10 Gy irradiation measured after 48 hrs by immunoblotting analysis. The class given is functional, cell-based. In short, it runs like this:
as §1

Data set [11] concerns Mus musculus. Nature of the data set: Protection against IR-induced reduction in cellular proliferation in ICR mouse at 10 mg/kg, ip administered once before and three times after 4.5 Gy irradiation measured after 9 days by Ki67 staining-based immunohistochemical analysis. In kind it is functional, organism-based. The method, boiled down: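 Female ICR mice (5–6 weeks) given 4.5 Gy whole-body IR, dosed ip at 10 mg/kg once before and three times after IR; 5 per group, sacrificed day 9. BM cellularity from H&E (hematopoietic cells per 200×200 μm area); peripheral WBC, lymphocytes, neutrophils; Ki67 IHC counted in five fields per femur; relative spleen weight vs control. Means ± SD, Student's t test.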

Data set [12] has as its target T1, Heat shock factor protein 1 (Mus musculus). Nature of the data set: Activation of HSF1 in MEF assessed as protection against paclitaxel-induced caspase3 cleavage at 3 uM pretreated for 1 hr followed by paclitaxel addition measured after 24 hrs by immunoblotting analysis. In kind it is cell-based. In short, it runs like this:
as §2

For data set [13] the target is unchanged. Nature of the data set: Activation of HSF1 in MEF assessed as protection against cisplatin-induced caspase3 cleavage at 3 uM pretreated for 1 hr followed by cisplatin addition measured after 24 hrs by immunoblotting analysis. In kind it is cell-based. The method, boiled down:
as §2

`COc1cc(/C=C/C=O)ccc1O` [CONIFERYL ALDEHYDE]: the result (with L132 [1]; in [4]; in [5]; in the data set on L132 [6]; in [7]; in data set [8]) was Active. Also, the outcome (in the data set on L132 [10]; in the data set with Mus musculus [11]; in [12]; in data set [13]) was Active. Further, the Activity entry in the data set with Mus musculus [2] was “Non-Toxic”. Also, the outcome with MEF [3] and with MEF [9] was inactive.
Turning to `COc1cc(/C=C/CO)ccc1O` [CONIFERYL ALCOHOL], the outcome (in the data set with L132 [1]; in [4]; in data set [5]; in the data set on L132 [6]; in data set [7]; in data set [8]) was Active. Besides, the outcome (in the data set with L132 [10]; in the data set with Mus musculus [11]; in [12]; in data set [13]) was Active. The Activity result in the data set on Mus musculus [2] was “Non-Toxic”. Also, the result in the data set with MEF [3] and in the data set with MEF [9] was inactive.
